Our source for the outcome and potentiation values is PubChem BioAssay.

Calls of active or inactive are those of the source.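 How the source made its calls, unless noted: active means current rise at least 3 SD above the untreated control mean in each of two repeat wells; inactive means the rest.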

In one experiment the target is Potassium voltage-gated channel subfamily KQT member 2 (Rattus norvegicus) (UniProt O88943). The experiment in a line: KCNQ2 thallium flux enhancement – KCNQ2-CHO-K1 cells, selectivity assay for KCNQ1 potentiator project (AID 493009;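 active means mean duplicate potentiation above the buffer control mean plus 5 SD of buffer wells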;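 further: assay conditions were tuned for KCNQ1 rather than KCNQ2 modulators; signal is max minus min fluorescence divided by baseline after thallium stimulus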). The settings on record: FluxOR thallium flux fluorescence, at 10 µM; stronger effect = higher value, scaled: buffer 0, activator control 100.
Chain of Potassium voltage-gated channel subfamily KQT member 2 (Rattus norvegicus) (O88943 whole entry, looked up): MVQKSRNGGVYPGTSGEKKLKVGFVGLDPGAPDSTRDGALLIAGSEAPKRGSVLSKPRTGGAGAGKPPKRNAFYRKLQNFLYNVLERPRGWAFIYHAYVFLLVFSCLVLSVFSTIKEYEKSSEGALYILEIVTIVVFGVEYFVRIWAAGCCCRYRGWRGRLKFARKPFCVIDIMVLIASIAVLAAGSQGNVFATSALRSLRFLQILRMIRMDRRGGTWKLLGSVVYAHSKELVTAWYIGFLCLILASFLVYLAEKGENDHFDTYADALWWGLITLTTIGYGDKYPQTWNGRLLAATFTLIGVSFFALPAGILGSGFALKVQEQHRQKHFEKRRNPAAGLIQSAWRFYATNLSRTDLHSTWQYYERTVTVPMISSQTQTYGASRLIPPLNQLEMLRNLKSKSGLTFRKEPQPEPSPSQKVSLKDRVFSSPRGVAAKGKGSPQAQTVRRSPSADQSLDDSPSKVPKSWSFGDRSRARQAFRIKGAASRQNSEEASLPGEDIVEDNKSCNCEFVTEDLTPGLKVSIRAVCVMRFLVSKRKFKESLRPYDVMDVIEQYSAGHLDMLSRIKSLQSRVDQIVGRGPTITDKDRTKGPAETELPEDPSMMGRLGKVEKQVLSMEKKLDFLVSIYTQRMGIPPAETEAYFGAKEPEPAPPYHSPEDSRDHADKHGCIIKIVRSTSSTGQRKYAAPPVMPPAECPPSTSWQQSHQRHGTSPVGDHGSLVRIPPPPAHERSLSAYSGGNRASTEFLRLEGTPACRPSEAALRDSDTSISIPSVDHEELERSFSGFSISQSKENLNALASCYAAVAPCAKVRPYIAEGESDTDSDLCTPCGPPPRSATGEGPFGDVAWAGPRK
With `Cn1cc(C(=O)N/N=C/c2ccc([N+](=O)[O-])cc2)c2ccccc21`, the outcome was inactive.
Still for that read-out and setting: the same measure for `Cc1cccc(OCc2n[nH]c(=S)n2C2CCCCC2)c1`: “inactive”; for `CC(=O)Nc1ccc(NC(=O)CSC2=NS(=O)(=O)c3cc(Cl)ccc3N2)cc1`: “inactive”.
On the same count and under the same terms, the same measure for `COc1ccc(C(=O)/C=C/C(=O)N(CC(=O)NC2CCCCC2)Cc2ccccc2)c(O)c1`: “inactive”; for `Cc1ccccc1CS(=O)(=O)c1nnc([C@H](Cc2ccccc2)NC(=O)OC(C)(C)C)o1`: “inactive”.
Regarding `O=C(NC(=S)NCCC1=CCCCC1)c1ccccc1Br`, the potentiation was 186% (active).
For `O=C(NC(=S)Nc1cccc(Cl)c1)c1cncc(Br)c1`, the outcome was inactive.
Still for that read-out and setting: the result for `CC1=NOC(=O)/C1=C\c1ccc(-c2ccc(Br)cc2)o1` reads “inactive”.
Consider `C/C(=N\Nc1nc2ccccc2s1)c1ccc(Br)s1`, for which the result was inactive.
On the same count and under the same terms, the result for `CN1CCN(c2ccc(S(=O)(=O)N3CCCCC3)cc2NC(=O)COc2cccc(Cl)c2)CC1` reads “inactive”; that for `C=CS(=O)(=O)c1sc(Cl)c(N2CCOCC2)c1[N+](=O)[O-]`, “inactive”; that for `CC1Oc2ccccc2N(CC(=O)N2CCCCCC2)C1=O` (centres undefined), “inactive”.
In the case of `Cc1onc(-c2ccccc2)c1C(=O)NC(=S)Nc1sc2c(c1C#N)CCCC2`, the outcome was inactive.
Same read-out and setting: the result for `O=C(NC(=S)Nc1cc(C(F)(F)F)ccc1N1CCOCC1)c1sc2ccccc2c1Cl` reads “inactive”; that for `Cc1cccc(NC(=O)C2CCCN2S(=O)(=O)c2ccc(Cl)cc2)n1` (centres undefined), “inactive”; that for `COc1ccc(C(=O)N=C2CCC(C#N)=C3c4cc(OC)c(OC)cc4CCN23)cc1`, “inactive”.
The same measure, in the same setting: the same measure for `CCOC(=O)c1c(C)cccc1OCC(N)=O`: “inactive”.
Same read-out and setting: the result for `CC(C)CC(=O)Nc1nnc(SCC(=O)NCc2ccco2)s1` reads “inactive”; that for `COc1cccc(C2C3=C(N=c4s/c(=C\c5ccc(OCC(=O)O)cc5)c(=O)n42)c2ccccc2CC3)c1` (centres undefined), “inactive”.
On to `CCCOc1ccc(C(=O)NNC(=S)NC(=O)CC)cc1`, for which the result was inactive.

The target in another experiment is Potassium voltage-gated channel subfamily KQT member 1 (Homo sapiens) (UniProt P51787). The experiment in a line: KCNQ1 activators by electrophysiology – IonWorks patch clamp, KCNQ1-CHO cells, orthogonal assay for KCNQ1 potentiator project, confirmation (AID 493184). The settings on record: automated patch clamp current, at 10 µM; stronger effect = higher value. The procedure, abridged: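 Read-out: Percent current increase versus pre-compound level | Assay system: CHO cells carrying KCNQ1 | Measured by: Automated perforated-patch electrophysiology | Medium: External bath solution at pH 7.4 | Dosing: One dose, 10 µM final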
Chain of Potassium voltage-gated channel subfamily KQT member 1 (Homo sapiens) (P51787 whole entry, looked up): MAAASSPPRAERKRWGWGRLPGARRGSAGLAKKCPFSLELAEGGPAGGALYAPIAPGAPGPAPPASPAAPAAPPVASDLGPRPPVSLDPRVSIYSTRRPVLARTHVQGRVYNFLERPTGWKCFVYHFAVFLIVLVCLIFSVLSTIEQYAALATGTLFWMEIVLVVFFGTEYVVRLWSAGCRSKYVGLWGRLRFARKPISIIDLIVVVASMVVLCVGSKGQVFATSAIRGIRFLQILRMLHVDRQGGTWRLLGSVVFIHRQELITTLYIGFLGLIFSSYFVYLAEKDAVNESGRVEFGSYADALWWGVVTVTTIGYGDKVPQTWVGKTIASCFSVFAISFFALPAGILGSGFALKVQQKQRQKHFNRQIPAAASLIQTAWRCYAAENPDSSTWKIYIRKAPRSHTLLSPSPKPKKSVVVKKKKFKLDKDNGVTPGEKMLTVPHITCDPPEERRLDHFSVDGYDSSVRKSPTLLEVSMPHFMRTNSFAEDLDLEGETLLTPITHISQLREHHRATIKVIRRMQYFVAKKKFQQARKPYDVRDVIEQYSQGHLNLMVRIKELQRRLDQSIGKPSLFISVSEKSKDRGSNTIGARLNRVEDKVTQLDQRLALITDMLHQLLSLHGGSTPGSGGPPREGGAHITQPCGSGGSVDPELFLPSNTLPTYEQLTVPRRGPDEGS
For orientation: Patch clamp records ionic current or voltage across a cell membrane.
Consider `CC(=O)Nc1ccc(/C=N/NC(=O)c2cccc(S(=O)(=O)N3CCOCC3)c2)cc1`, for which the result was inactive.
Still for that read-out and setting: the same measure for `Cc1ccc2cc(/C=N/NC(=O)CN3CCCCC3)c(Cl)nc2c1`: “inactive”; for `COc1cc2c(cc1NC(=O)CSc1nnc(COc3ccc(Cl)cc3)n1C)oc1ccccc12`: “inactive”.
Still for that read-out and setting: the same measure for `Cc1ccc(OCCn2c(=S)[nH]c3ccccc32)c(C(C)C)c1`: “inactive”; for `CN(CC(=O)NCc1ccccc1Cl)CC(=O)Nc1cccc(F)c1`: “inactive”; for `COc1cccc(NC(=S)N/N=C2/CCCCc3ccccc32)c1`: “inactive”.
Regarding `Cc1ccsc1/C=N\NC(=O)c1n[nH]c2c1CCC2`, the outcome was inactive.
Still for that read-out and setting: the same measure for `CCn1c2ccccc2c2cc(CC(N)=O)ccc21`: “inactive”; for `Cc1ccc(C2C(C#N)=C(N)OC3=C2C(=O)CC(C)(C)C3)s1` (centres undefined): “inactive”; for `O=C(CNC(=S)NC(=O)c1ccc(Br)o1)c1ccccc1`: “inactive”.
As to `Cc1cccc(C(=O)NC(=S)NNC(=O)COc2c(C)cccc2C)c1`, the result was inactive.
On the same count and under the same terms, the result for `CCCn1c(=O)c(C(=O)NNC(=O)c2ccc(Cl)cc2Cl)c(O)c2ccccc21` reads “inactive”; that for `Cc1[nH]c(=S)c(C#N)c(C)c1Cc1ccc(Cl)cc1Cl`, “inactive”; that for `CCCCS(=O)(=O)/C=C\C=C/S(=O)(=O)CCCC`, “inactive”.
On the same count and under the same terms, the result for `O=C(Nc1nnc(-c2ccccc2)o1)c1cc(Cl)sc1Cl` reads “inactive”; that for `O=C(CNc1ccc(Br)cc1)NNC1=NCCC1`, “inactive”; that for `Cc1ccc(C)c(NC(=S)NNC(=O)c2csc3c2CCCC3)c1`, “inactive”.
On the same count and under the same terms, the same measure for `Cc1ccc(NC(=O)Nc2ccc3c(c2)CCC3)cc1`: “inactive”; for `Cc1nnnn1/C(=C\c1ccccc1)C(=O)OCC(=O)Nc1ccc(Cl)cc1F`: “inactive”; for `Cn1cc(C(=O)N/N=C/c2ccc([N+](=O)[O-])cc2)c2ccccc21`: “inactive”.
In the case of `Cc1cccc(OCc2n[nH]c(=S)n2C2CCCCC2)c1`, the outcome was inactive.
As to `CC(=O)Nc1ccc(NC(=O)CSC2=NS(=O)(=O)c3cc(Cl)ccc3N2)cc1`, the outcome was inactive.
Still for that read-out and setting: the same measure for `COc1ccc(C(=O)/C=C/C(=O)N(CC(=O)NC2CCCCC2)Cc2ccccc2)c(O)c1`: “inactive”; for `Cc1ccccc1CS(=O)(=O)c1nnc([C@H](Cc2ccccc2)NC(=O)OC(C)(C)C)o1`: “inactive”; for `O=C(NC(=S)NCCC1=CCCCC1)c1ccccc1Br`: “inactive”.
Consider `O=C(NC(=S)Nc1cccc(Cl)c1)c1cncc(Br)c1`, for which the result was inactive.
On the same count and under the same terms, the same measure for `CC1=NOC(=O)/C1=C\c1ccc(-c2ccc(Br)cc2)o1`: “inactive”.
On the same count and under the same terms, the same measure for `C/C(=N\Nc1nc2ccccc2s1)c1ccc(Br)s1`: “inactive”.
Regarding `CN1CCN(c2ccc(S(=O)(=O)N3CCCCC3)cc2NC(=O)COc2cccc(Cl)c2)CC1`, the outcome was inactive.
